{"source": "PubChem BioAssay AID623986", "about": "(Vanderbilt High Throughput Screening Facility, 2012)", "biological_target": "Potassium voltage-gated channel subfamily KQT member 4 (Homo sapiens) (UniProt P56696)", "sequence (P56696 whole entry, looked up)": "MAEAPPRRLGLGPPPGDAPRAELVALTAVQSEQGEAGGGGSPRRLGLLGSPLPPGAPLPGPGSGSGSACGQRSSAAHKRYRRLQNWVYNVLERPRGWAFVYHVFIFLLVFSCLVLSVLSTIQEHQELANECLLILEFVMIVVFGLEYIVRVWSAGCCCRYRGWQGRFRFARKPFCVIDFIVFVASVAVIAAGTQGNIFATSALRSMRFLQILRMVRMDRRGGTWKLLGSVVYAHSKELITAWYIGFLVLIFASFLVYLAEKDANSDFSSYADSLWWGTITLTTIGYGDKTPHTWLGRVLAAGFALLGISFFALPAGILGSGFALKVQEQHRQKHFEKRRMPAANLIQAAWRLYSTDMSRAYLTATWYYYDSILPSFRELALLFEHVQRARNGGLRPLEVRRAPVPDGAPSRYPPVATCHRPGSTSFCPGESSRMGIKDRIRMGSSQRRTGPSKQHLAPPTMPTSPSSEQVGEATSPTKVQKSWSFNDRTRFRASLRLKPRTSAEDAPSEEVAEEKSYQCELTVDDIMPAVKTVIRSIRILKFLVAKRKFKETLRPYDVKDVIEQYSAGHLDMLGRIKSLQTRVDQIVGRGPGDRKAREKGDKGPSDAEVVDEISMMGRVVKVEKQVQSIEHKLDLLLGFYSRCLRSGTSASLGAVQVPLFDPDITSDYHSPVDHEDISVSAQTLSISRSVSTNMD", "experiment": "Kv7.4 channel modulation by thallium flux, dose response, selectivity assay for GIRK activator project, cell-based, human, concentration-response (AID 623986)", "details": "T-REx-293 hKv7.4, thallium flux FluoZin-2 fluorescence; series mostly up to 100 µM", "in_short": "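System: T-REx-293 cells stably expressing human Kv7.4 potassium channel | Read-out: Post-stimulus fluorescence slope, XE-991 baseline subtracted, as % vehicle | Incubation: Dye loading ~60 min room temperature, compound pretreatment 4 min | Detection: FluoZin-2 thallium flux fluorescence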", "note": "The source made the active and inactive calls. How the calls were made is not given here.", "data": [{"smiles": "Cc1cc(NC(=O)Nc2ccc(F)c(F)c2)n(-c2ccccc2)n1", "values": [{"measurement": "outcome", "value": "inactive"}]}]}
